For assay [1], the species on record is Homo sapiens. Description: Antiapoptotic activity against HREC at 10 ug/ml after 48 hrs by MTT assay. In kind it is functional.
For assay [2], the species on record is Homo sapiens. Description: Antiapoptotic activity against HREC after 48 hrs by MTT assay. In kind it is functional. The essentials: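 Serum-deprived human retinal endothelial cells (passages 2–7, grown on gelatin-coated dishes in EBM-2/EGM-2 with 20% FBS) exposed to analogs for 48 h; viability read by MTT colorimetric assay. Single-point screen at 10 mg/mL; dose-response over […]. Controls were medium alone (0 h) and DMSO vehicle.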

For assay [3], the species on record is Homo sapiens. Description: Antiapoptotic activity against VEGF-treated HREC assessed as enhancement of occludin integrity at 10 ug/ml incubated for 60 mins prior to VEGF challenge measured after 60 mins by immunofluorescence microscopy. In kind it is functional.
The species entered for assay [4] is Homo sapiens. The assay can be described thus: Antiapoptotic activity against HREC assessed as stabilization of cortical actin ring by measuring reduction of VEGF-induced actin stress fibre formation at 10 ug/ml incubated for 60 mins prior to VEGF challenge measured after 60 mins by immunofluorescence microscopy. The class given is functional.
The species entered for assay [5] is Homo sapiens. Description: Antiapoptotic activity against HREC assessed as reduction in VEGF-induced actin stress fibre formation at 10 to 20 ug/ml incubated for 60 mins prior to VEGF challenge measured after 60 mins by immunofluorescence microscopy. The class given is functional.
The test system of assay [6] is Mus musculus. Description: Inhibition of retinal vascular leakage in C57BL/6 mouse diabetic retinopathy model assessed as restoration of reduced occludin expression at 10 ug/ml, […] after 24 hrs by Western blotting analysis. The class given is functional, organism-based.
The species entered for assay [7] is Homo sapiens. Description: Antiapoptotic activity against VEGF-treated HREC assessed as enhancement of occludin integrity at 10 ug/ml incubated for 60 mins prior to 50 ng/ml VEGF challenge measured after 60 mins by ZO-1 staining-based microscopy. In kind it is functional.
The species named for assay [8] is Homo sapiens. The assay can be described thus: Antiapoptotic activity against VEGF-treated HREC assessed as enhancement of occludin integrity at 1 to 10 ug/ml incubated for 60 mins prior to 20 ng/ml VEGF challenge measured after 60 mins by ZO-1 staining-based microscopy. The class given is functional.
The subject of assay [9] is Mus musculus. Description: Inhibition of VEGF-induced retinal vascular leakage in C57BL/6 mouse diabetic retinopathy model at 10 ug/ml, […] after 24 hrs by FITC-dextran staining-based fluorescein angiography. In kind it is functional, organism-based. The essentials:
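Eight-week-old C57BL/6 mice received an intravitreal injection of VEGF (50 ng) with or without analog ([…]) in one eye, and DMSO vehicle (same total volume, […]) in the contralateral eye. After 24 h, 40-kDa FITC-dextran (3 mg) was injected into the left ventricle and circulated 5 min. Eyes were fixed in 4% PFA and retinas flat-mounted for fluorescence microscopy.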

The test system of assay [10] is Mus musculus. The assay can be described thus: Inhibition of retinal vascular leakage in C57BL/6 mouse diabetic retinopathy model at 10 ug/ml, […] after 24 hrs by FITC-dextran staining-based fluorescein angiography. The class given is functional, organism-based. The essentials:
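Diabetes induced in C57BL/6 mice with streptozotocin 90 mg/kg i.p. in citrate buffer pH 4.5, daily for 4 days; mice with glucose >300 mg/dl 3 days later were used. Analog ([…]) given intravitreally to one eye, DMSO to the other; n=5/group. At 24 h, leakage assessed by FITC-dextran angiography and Evans blue extraction (620 nm) normalized to retinal weight, blood dye and circulation time.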

Molecules are shown by their SMILES. The source made the active and inactive calls. The calls are words filed in the database; no cut-off is given here.

For the molecule `CC(C)=CCC[C@](C)(O)[C@H]1CC[C@]2(C)[C@@H]1[C@H](O)C[C@@H]1[C@@]3(C)CC[C@H](O[C@@H]4O[C@H](CO)[C@@H](O)[C@H](O)[C@H]4O[C@@H]4O[C@H](CO)[C@@H](O)[C@H](O)[C@H]4O)C(C)(C)[C@@H]3CC[C@]12C`, the result in the assay filed under Homo sapiens [1] was Active. Take `CC(=O)OC[C@H]1OC(O[C@H]2CC[C@@]3(C)C(=CC[C@H]4[C@@H]5CC[C@H](/C(C)=N/OCCC(C)C)[C@@]5(C)CC[C@@H]43)C2)C=C[C@@H]1OC(C)=O` (stereo partly specified): the outcome in the assay filed under Homo sapiens [1] was Active. For `C=C(CCC=C(C)C)[C@H]1CC[C@]2(C)[C@@H]1[C@H](O)C[C@@H]1[C@@]3(C)CC[C@H](O[C@@H]4O[C@H](CO)[C@@H](O)[C@H](O)[C@H]4O[C@@H]4O[C@H](CO)[C@@H](O)[C@H](O)[C@H]4O)C(C)(C)[C@@H]3CC[C@]12C`, in the assay filed under Homo sapiens [1], the result was Active.

For `CCCCCO/N=C(\C)[C@H]1CC[C@H]2[C@@H]3CC=C4C[C@@H](OC5C=C[C@H](OC(C)=O)C(COC(C)=O)O5)CC[C@]4(C)[C@H]3CC[C@]12C` (single isomer, unassigned), the result in the assay filed under Homo sapiens [1] was Active. On to `CC(=O)OC[C@H]1OC(O[C@H]2CC[C@@]3(C)C(=CC[C@H]4[C@@H]5CC[C@H](/C(C)=N/OC6C=CCCC6)[C@@]5(C)CC[C@@H]43)C2)C=C[C@@H]1OC(C)=O` (stereo partly specified), for which the outcome in the assay filed under Homo sapiens [1], in the assay listed under Homo sapiens [3] and in the assay filed under Homo sapiens [4] was Active. Besides, in the assay filed under Homo sapiens [2], the Activity entry was “Dose-dependent effect”. Turning to `C/C(=C\CCC(C)C)[C@H]1CC[C@H]2[C@@H]3CC=C4C[C@@H](OC5CCCCO5)CC[C@]4(C)[C@H]3CC[C@]12C` (stereo partly specified), the outcome in the assay filed under Homo sapiens [1] was Active. Consider `CC(=O)OC[C@H]1OC(O[C@H]2CC[C@@]3(C)C(=CC[C@H]4[C@@H]5CC[C@H](/C(C)=C/CCC(C)C)[C@@]5(C)CC[C@@H]43)C2)C=C[C@@H]1OC(C)=O` (stereo partly specified), for which the result in the assay listed under Homo sapiens [1] and in the assay listed under Homo sapiens [5] was Active. Regarding `CC(=O)OC[C@H]1OC(O[C@H]2CC[C@@]3(C)C(=CC[C@H]4[C@@H]5CC[C@H](/C(C)=N/OCc6cccnc6)[C@@]5(C)CC[C@@H]43)C2)C=C[C@@H]1OC(C)=O` (stereo partly specified), the outcome in the assay filed under Homo sapiens [1] was inactive.

As for `C=CCO/N=C(\C)[C@H]1CC[C@H]2[C@@H]3CC=C4C[C@@H](OC5C=C[C@H](OC(C)=O)C(COC(C)=O)O5)CC[C@]4(C)[C@H]3CC[C@]12C` (single isomer, unassigned), the result in the assay listed under Homo sapiens [1] was Active. The same measure, in the same setting: the entry for `C#CCO/N=C(\C)[C@H]1CC[C@H]2[C@@H]3CC=C4C[C@@H](OC5C=C[C@H](OC(C)=O)[C@@H](COC(C)=O)O5)CC[C@]4(C)[C@H]3CC[C@]12C` (stereo partly specified) is “Active”.

On to `CCO/N=C(\C)[C@H]1CC[C@H]2[C@@H]3CC=C4C[C@@H](OC5C=C[C@H](OC(C)=O)C(COC(C)=O)O5)CC[C@]4(C)[C@H]3CC[C@]12C` (single isomer, unassigned), for which the outcome in the assay listed under Homo sapiens [1] was Active. `CC(=O)OC[C@H]1OC(O[C@H]2CC[C@@]3(C)C(=CC[C@H]4[C@@H]5CC[C@H](/C(C)=N/OCc6ccccc6)[C@@]5(C)CC[C@@H]43)C2)C=C[C@@H]1OC(C)=O` (stereo partly specified): the outcome in the assay listed under Homo sapiens [1], in the assay listed under Homo sapiens [3] and in the assay filed under Homo sapiens [4] was Active. Further, the Activity entry in the assay filed under Homo sapiens [2] is “Dose-dependent effect”. For the molecule `CC(=O)OCC1OC(O[C@H]2CC[C@@]3(C)C(=CC[C@H]4[C@@H]5CC[C@H](/C(C)=N/OC6CCCCC6)[C@@]5(C)CC[C@@H]43)C2)C=C[C@@H]1OC(C)=O` (single isomer, unassigned), in the assay listed under Homo sapiens [1], the result was Active. On the same count and under the same terms, the entry for `CC(=O)OC[C@H]1OC(O[C@H]2CC[C@@]3(C)C(=CC[C@H]4[C@@H]5CC[C@H](/C(C)=N/OCC(C)C)[C@@]5(C)CC[C@@H]43)C2)C=C[C@@H]1OC(C)=O` (stereo partly specified) is “Active”; for `CO/N=C(\C)[C@H]1CC[C@H]2[C@@H]3CC=C4C[C@@H](OC5C=C[C@H](OC(C)=O)C(COC(C)=O)O5)CC[C@]4(C)[C@H]3CC[C@]12C` (single isomer, unassigned) it is “Active”. Regarding `CC(=O)OC[C@H]1OC(O[C@H]2CC[C@@]3(C)C(=CC[C@H]4[C@@H]5CC[C@H](/C(C)=N/OC6CCCC6)[C@@]5(C)CC[C@@H]43)C2)C=C[C@@H]1OC(C)=O` (stereo partly specified), the result in the assay listed under Homo sapiens [1], in the assay listed under Homo sapiens [7], in the assay filed under Homo sapiens [8], in the assay listed under Homo sapiens [3] and in the assay filed under Homo sapiens [4] was Active. In addition, the inhibition result with Mus musculus [6], in the assay with Mus musculus [9] and with Mus musculus [10] was “Active” throughout. Also, the Activity entry in the assay listed under Homo sapiens [2] is “Dose-dependent effect”. On to `CC(=O)OC[C@H]1OC(O[C@H]2CC[C@@]3(C)C(=CC[C@H]4[C@@H]5CC[C@H](/C(C)=N/O)[C@@]5(C)CC[C@@H]43)C2)C=C[C@@H]1OC(C)=O` (stereo partly specified), for which the result in the assay filed under Homo sapiens [1] was Active. Turning to `CC(=O)OC[C@H]1OC(O[C@H]2CC[C@@]3(C)C(=CC[C@H]4[C@@H]5CC[C@H]([C@H](C)CCCC(C)C)[C@@]5(C)CC[C@@H]43)C2)C=C[C@@H]1OC(C)=O` (stereo partly specified), the outcome in the assay listed under Homo sapiens [1], in the assay filed under Homo sapiens [7], in the assay filed under Homo sapiens [8], in the assay listed under Homo sapiens [3] and in the assay filed under Homo sapiens [4] was Active.

`CC(=O)OCC1OC(O[C@H]2CC[C@@]3(C)C(=CC[C@H]4[C@@H]5CC[C@H](/C(C)=N/OC(C)C)[C@@]5(C)CC[C@@H]43)C2)C=C[C@@H]1OC(C)=O` (single isomer, unassigned): in the assay filed under Homo sapiens [1], the result was Active.

`CC(=O)OC[C@H]1OC(O[C@H]2CC[C@@]3(C)C(=CC[C@H]4[C@@H]5CC[C@H](/C(C)=N/OCC=C(C)C)[C@@]5(C)CC[C@@H]43)C2)C=C[C@@H]1OC(C)=O` (stereo partly specified): the result in the assay listed under Homo sapiens [1] was Active. On the same count and under the same terms, the result for `CCCCO/N=C(\C)[C@H]1CC[C@H]2[C@@H]3CC=C4C[C@@H](OC5C=C[C@H](OC(C)=O)C(COC(C)=O)O5)CC[C@]4(C)[C@H]3CC[C@]12C` (single isomer, unassigned) reads “Active”.

For `CC(=O)OC[C@H]1OC(O[C@H]2CC[C@@]3(C)C(=CC[C@H]4[C@@H]5CC[C@H]([C@@](C)(O)CCCC(C)C)[C@@]5(C)CC[C@@H]43)C2)C=C[C@@H]1OC(C)=O` (stereo partly specified), in the assay filed under Homo sapiens [5], the outcome was Active.

The record behind these values is ChEMBL document CHEMBL3124765, “Glucal-conjugated sterols as novel vascular leakage blocker: structure-activity relationship focusing on the C17-side chain” (Eur J Med Chem, 2014).
